Lung fibro prol: antiproliferative effect on LL 47 fibroblasts – human, LL 47 cells, CellTiter-Glo luminescence, primary screen; LL 47 human lung fibroblast viability, ATP luminescence; stronger effect = lower value; viability, % at 10 µM; actives 1.1% (n = 85,000); AID 719, 2007;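 active = viability at or below 50% in the single dose screen; inactive = viability above 50%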;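 also: compound exposure lasted 72 h before the ATP readout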
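Benchmarks: Cell-only wells, no compound | Test system: LL 47 human lung fibroblasts, passage 12 or lower | Input: 1,150 cells/well | Measured by: CellTiter-Glo luminescence measuring cellular ATP | Medium: IMEM, 15% FBS supplement | Schedule: Overnight attachment after seeding, then 72 h compound exposure at 37 °C | Doses: Compound addition at 0.1% DMSO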
PTEN del growth: growth suppression of PTEN-null HCT116, primary screen, cell-based, CellTiter-Glo. HCT116 PTEN-null viability, 60 h; stronger effect = lower value. viability, % at 10 µM. actives 1.2% (n = 140,000). AID 827, 2007;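 active = viability at or below a set limit, 4 SD under the median of all tested compounds, cut at about 3.7% in these data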;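 also: PTEN knockout HCT116 line with beta catenin targeted HCT116 as companion control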
HUVEC inhibit: inhibitors of HUVEC proliferation, primary screen, cell-based, 384-well; CellTiter-Glo luminescence, 72 h; stronger effect = lower value; viability, % at 10 µM (by protocol); actives 1.1% (n = 86,000); AID 648, 2007;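 active = viability at or below 30%; inactive = viability above 30%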
bCat KO growth: primary screen for growth suppressors in beta-catenin knockout HCT116 cells (colon tumor, human); HCT116 beta-catenin knockout viability, CellTiter-Glo, 60 h; stronger effect = lower value; viability, % at 10 µM; actives 1.5% (n = 140,000);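 active = viability at or under a set limit, the compound median less 4 SD, cut at about 6% in these data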
H69AR inhibit: proliferation blockers of H69AR lung cancer cells, primary screen, cell-based, human, 86K library; H69AR lung tumor viability, ATP luminescence, 72 h; stronger effect = lower value; viability, % at 10 µM; actives 6% (n = 85,000);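 active = viability at or below 40%; inactive = viability above 40%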;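 also: multidrug resistant small cell line overexpressing MRP-1 efflux transporter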
Numbers stand for hits. Many of the other results were omitted from the sample, so hits are more common in it than they were.

For O=C(NCc1ccco1)c1cc2n(n1)C(C(F)(F)F)CC(c1ccc(Br)cc1)N2 (stereo not drawn) the results were Lung fibro prol inactive, PTEN del growth inactive, HUVEC inhibit inactive, bCat KO growth inactive and H69AR inhibit inactive.
COc1cc([C@@H]2c3cc4c(cc3[C@H](O)[C@H]3COC(=O)[C@H]23)OCO4)cc(OC)c1OC was read as Lung fibro prol inactive, PTEN del growth inactive, HUVEC inhibit inactive, bCat KO growth inactive and H69AR inhibit 36.
`CCCn1c(N2CCN(CC(=O)c3c(C)n(C)c4ccc(OC)cc34)CC2)nc2c1c(=O)[nH]c(=O)n2C` gave Lung fibro prol 41, PTEN del growth inactive, HUVEC inhibit inactive, bCat KO growth inactive and H69AR inhibit 33.
For O=C(c1cc(-c2cccc(O)c2)on1)N1CCN(C(c2ccccc2)c2ccccc2)CC1 the results were Lung fibro prol inactive, PTEN del growth inactive, HUVEC inhibit inactive, bCat KO growth inactive and H69AR inhibit 5.2.
CCOC(=O)c1ccc(NC(=O)C2CCN(S(=O)(=O)CC)CC2)cc1 was read as Lung fibro prol inactive, PTEN del growth inactive, HUVEC inhibit inactive, bCat KO growth inactive and H69AR inhibit inactive.
`Cc1cc2cc(C)c3nnc(SCC(=O)NCc4ccco4)n3c2cc1C` gave Lung fibro prol inactive, PTEN del growth inactive, HUVEC inhibit inactive, bCat KO growth inactive and H69AR inhibit inactive.
Clc1ccc(-n2ncc3c(NCc4ccc5c(c4)OCO5)ncnc32)cc1 was read as Lung fibro prol inactive, PTEN del growth inactive, HUVEC inhibit inactive, bCat KO growth inactive and H69AR inhibit 7.9.
For CS(=O)(=O)Nc1ccc2c(c1)nc1n2CCOC1 the results were Lung fibro prol inactive, PTEN del growth inactive, HUVEC inhibit inactive, bCat KO growth inactive and H69AR inhibit inactive.
For O=C(c1ccccc1)C(CCC(CN1CCOCC1)C(=O)c1ccccc1)CN1CCOCC1 (stereo not drawn) the results were Lung fibro prol 49.6, PTEN del growth 1.9, HUVEC inhibit inactive, bCat KO growth 1.9 and H69AR inhibit 1.3.
For COc1ccc(Nc2oc(COc3ccc(Cl)cc3)nc2C#N)cc1 the results were Lung fibro prol inactive, PTEN del growth inactive, HUVEC inhibit inactive, bCat KO growth inactive and H69AR inhibit inactive.
For Cc1nn(C)c(C)c1/C=N/N=C1\CCC2C3CCc4cc(O)ccc4C3CCC12C (stereo not drawn) the results were PTEN del growth inactive and bCat KO growth 3.1.
`C/C=C/c1ccc(OCCN2C(=O)NC(C)(C)C2=O)c(OC)c1` gave Lung fibro prol inactive, PTEN del growth inactive, HUVEC inhibit inactive, bCat KO growth inactive and H69AR inhibit inactive.
Screening CC1(C)CC(=O)/C(=C\c2cccc([N+](=O)[O-])c2)C(C)(C)N1 returned PTEN del growth inactive and bCat KO growth inactive.
For COc1ccc(-c2cn[nH]c2-c2ccc(OCc3ccc([N+](=O)[O-])cc3)cc2O)cc1 the results were PTEN del growth inactive and bCat KO growth inactive.
Screening CCOC(=O)c1c(CN2CCN(C)CC2)oc2ccc(OC)cc12 returned Lung fibro prol inactive, PTEN del growth inactive, HUVEC inhibit inactive, bCat KO growth inactive and H69AR inhibit inactive.
`C[N+]1=C(/C=C/Nc2ccccc2Cl)C(C)(C)c2ccccc21` gave PTEN del growth inactive and bCat KO growth inactive.
`Cc1cccc(CC(=O)Nc2cc(C)c3c(=O)oc4ccccc4c3n2)c1` gave Lung fibro prol inactive, PTEN del growth inactive, HUVEC inhibit inactive, bCat KO growth inactive and H69AR inhibit 11.5.
Screening O=C(CCS(=O)(=O)c1ccccc1)Nc1nc(-c2ccccn2)cs1 returned Lung fibro prol inactive, HUVEC inhibit inactive and H69AR inhibit 4.0.
For COc1ccc(OCCNC(=O)CSc2ccc(C(F)(F)F)cc2[N+](=O)[O-])cc1 the results were PTEN del growth inactive and bCat KO growth inactive.
`O=C(Nc1nc(-c2ccccn2)cs1)c1ccc(Br)s1` gave Lung fibro prol 26.8, PTEN del growth inactive, HUVEC inhibit 24.1, bCat KO growth inactive and H69AR inhibit 13.1.
For O=C(Nc1cccc2ccccc12)c1ccc(Br)o1 the results were Lung fibro prol inactive, PTEN del growth inactive, HUVEC inhibit inactive, bCat KO growth inactive and H69AR inhibit inactive.
Screening CCOC(=O)c1c(C)[nH]c(C(=O)CN2C(=O)NC(CC)(c3ccccc3)C2=O)c1C (stereo not drawn) returned Lung fibro prol inactive, PTEN del growth inactive, HUVEC inhibit inactive, bCat KO growth inactive and H69AR inhibit 37.1.
CCCCCn1c(=O)[nH]c2cc(C(=O)N3CCN(CC)CC3)ccc2c1=O was read as Lung fibro prol inactive, PTEN del growth inactive, HUVEC inhibit inactive, bCat KO growth inactive and H69AR inhibit inactive.
Screening Cc1cc(C)n(-c2nc(SCCN(C)C)c3c4c(sc3n2)COC(C)(C)C4)n1 returned PTEN del growth 3.3 and bCat KO growth 1.9.
For CC1=C/C(=N\OS(=O)(=O)c2ccccc2)C(C(C)C)=CC1=O the results were PTEN del growth 1.5 and bCat KO growth 1.5.
Cc1cc(=O)n2c3ccccc3n(CC(O)CN3CCC(C)CC3)c2c1C#N (stereo not drawn) was read as PTEN del growth inactive and bCat KO growth inactive.
Screening O=S(=O)(CCSc1nc2ccccc2o1)c1nc2ccccc2s1 returned Lung fibro prol 6.2, PTEN del growth 3.5, HUVEC inhibit 11.8, bCat KO growth 5.1 and H69AR inhibit inactive.
Screening COc1ccc(OCCn2c(NC(=O)c3ccco3)nc3ccccc32)cc1 returned Lung fibro prol inactive, PTEN del growth inactive, HUVEC inhibit inactive, bCat KO growth inactive and H69AR inhibit 39.
`COc1ccc(/C=C/C(=O)O)cc1OC` gave PTEN del growth inactive and bCat KO growth inactive.
Screening COc1ccc(OC)c(C(C)NC(=O)c2ccco2)c1 (stereo not drawn) returned Lung fibro prol inactive, PTEN del growth inactive, HUVEC inhibit inactive, bCat KO growth inactive and H69AR inhibit 21.9.
`O=C(NCC1CC1)[C@@H]1C[C@H]1[C@@H](NP(=O)(c1ccccc1)c1ccccc1)c1ccccc1` gave PTEN del growth 0.1 and bCat KO growth 0.2.
O=C(O)c1cccc(COc2ccc(CO)cc2Cl)c1 was read as PTEN del growth inactive and bCat KO growth inactive.
`Cc1ccc2[nH]c3c(N4CCc5ccccc5C4)ncnc3c2c1` gave Lung fibro prol inactive, PTEN del growth inactive, HUVEC inhibit inactive, bCat KO growth inactive and H69AR inhibit inactive.
For Clc1ccc2[nH]c3c(c2c1)CCc1cn[nH]c1-3 the results were Lung fibro prol inactive, PTEN del growth inactive, HUVEC inhibit inactive, bCat KO growth inactive and H69AR inhibit 22.
For CN(C)c1ncnc2c1ncn2C1OC(CO)C(O)C1O (stereo not drawn) the results were Lung fibro prol 41, PTEN del growth inactive, HUVEC inhibit 15, bCat KO growth 5.2 and H69AR inhibit 6.8.
